Measured values reported in ChEMBL document CHEMBL4699650, “SAR Investigation and Discovery of Water-Soluble 1-Methyl-1,4-dihydroindeno[1,2-c]pyrazoles as Potent Tubulin Polymerization Inhibitors” (J Med Chem, 2020).
Activity calls are given as the source filed them. The rule behind the calls is not given here.

Tests used:
HepG2 [1] = assay: Induction of apoptosis in human HepG2 cells assessed as necrotic cells at 5 nM incubated for 12 hrs by Annexin V-PE and 7-AAD staining based flow cytometry (reference value: 0.55 %); format: functional
In short: (§1)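 HepG2 cells seeded at 3 × 10⁵ cells/well, adhered overnight, exposed at 5, 10 or 20 nM for 12 or 24 h. Harvested into Annexin V binding buffer and stained with annexin V-PE and 7-AAD for 15 min at room temperature in the dark, then analysed by flow cytometry. Gates: live (−/−), early apoptotic (+/−), late apoptotic (+/+), necrotic (−/+).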

HepG2 [2] = assay: Induction of apoptosis in human HepG2 cells assessed as live cells at 5 nM incubated for 12 hrs by Annexin V-PE and 7-AAD staining based flow cytometry (reference value: 92.1%); format: functional; in short: as §1
HepG2 [3] = assay: Induction of cell cycle arrest in human HepG2 cells assessed as accumulation in S phase at 10 nM incubated for 24 hrs by propidium iodide staining based flow cytometry (reference value: 26.65%); format: functional
HepG2 [4] = assay: Induction of cell cycle arrest in human HepG2 cells assessed as accumulation in G2/M phase at 5 nM incubated for 24 hrs by propidium iodide staining based flow cytometry (reference value: 12.59%); format: functional
HepG2 [5] = assay: Induction of apoptosis in human HepG2 cells assessed as late apoptotic cells at 5 nM incubated for 12 hrs by Annexin V-PE and 7-AAD staining based flow cytometry (reference value: 2.79%); format: functional; in short: as §1
HepG2 [6] = assay: Antiproliferation activity against human HepG2 cells assessed as cell growth inhibition measured after 72 hrs by MTT assay; format: functional
In short: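 Cells grown in RPMI-1640 with 10% FBS at 37 °C, 5% CO2, seeded at 4−7 × 10³ cells/well and left to adhere overnight. Exposed to a range of concentrations for 72 h, then MTT (2.5 mg/mL stock) added for 4 h. Formazan dissolved in DMSO and absorbance read at 570 nm. GI50 taken as the concentration giving 50% growth inhibition, reported as mean ± SD of at least three independent experiments.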

[7] = Cytotoxicity against human L02 cells assessed as assessed as cell growth inhibition measured after 72 hrs by MTT assay; format: cell-based
In short: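 LO2 normal liver cells cultured in RPMI-1640/10% FBS at 37 °C, 5% CO2 and seeded at 4−7 × 10³ cells/well. Graded concentrations applied for 72 h, then MTT readout at 570 nm. GI50 is the concentration giving 50% growth inhibition, mean ± SD of at least three independent experiments.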

Tubulin (Homo sapiens) = Tubulin (Homo sapiens) (UniProt P68371+Q9H4B7+P0DPH7+P68366+Q13509+Q71U36+P04350+Q3ZCM7+P07437+P68363+Q9BQE3+Q6PEY2+Q13885+Q9BVA1+Q9BUF5); assay: Induction of microtubule cytoskeleton disruption in human HepG2 cells assessed as microtubule shrinkage to the cell border at 10 nM measured after 24 hrs by Hoechst 33342 staining based immunofluorescence confocal microscopy analysis
In short: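 Fixed in ice-cold methanol/acetic acid 3:1, permeabilized 0.3% Triton X-100, blocked 5% BSA. Mouse anti-tubulin overnight at 4 °C, then TRITC anti-mouse IgG 2 h at 37 °C. Imaged by laser scanning confocal microscopy.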

HepG2 [8] = assay: Induction of apoptosis in human HepG2 cells assessed as late apoptotic cells at 10 nM incubated for 12 hrs by Annexin V-PE and 7-AAD staining based flow cytometry (reference value: 2.79%); format: functional; in short: as §1
[9] = Inhibition of porcine brain tubulin polymerization measured every 60 sec for 60 mins in presence of GTP by fluorescence assay; design: species or system Sus scrofa
In short: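 Fluorescence kit assay using 2 mg/mL porcine brain tubulin with 2 mM MgCl₂, 0.5 mM EGTA, 1 mM GTP and 15% glycerol. Compound at various concentrations preincubated 1 min at 37 °C before adding the tubulin mix. Read at ex 355/em 460 nm every 60 s for 60 min. IC50 is the concentration giving 50% inhibition at 60 min; mean ± SD of ≥3 independent experiments.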

HepG2 [10] = assay: Inhibition of cell migration in human HepG2 cells at 10 nM measured after 24 hrs by inverted light microscopy method based wound healing assay relative to control; format: functional
In short: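 Confluent HepG2 monolayer (seeded 3 × 10⁵ cells/well) scratched with a pipette tip and washed with PBS. Incubated in serum-free DMEM with compound at 2.5, 5 or 10 nM for 24 h; CA-4 run in parallel, DMSO as vehicle. Wound imaged at 0 and 24 h by inverted microscope and compared with control.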

HepG2 [11] = assay: Induction of apoptosis in human HepG2 cells assessed as early apoptotic cells at 20 nM incubated for 12 hrs by Annexin V-PE and 7-AAD staining based flow cytometry (reference value: 4.52%); format: functional; in short: as §1
[12] = biological target: Tubulin beta (Homo sapiens) (UniProt P68371+Q9H4B7+Q13509+P04350+Q3ZCM7+P07437+Q13885+Q9BVA1+Q9BUF5+A6NNZ2); assay: Inhibition of N,N'-Ethylenebis(iodoacetamide) binding to beta-tubulin in human HepG2 cells assessed as reduction in EBI/beta-tubulin adduct formation preincubated for 2 hrs followed by EBI addition and measured after 1.5 hrs by Western blot analysis; format: cell-based; conditions: dose microM 0.2-25, time 3.5 hrs
In short: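 HepG2 seeded 5 × 10⁵ cells/well, adhered overnight. […] Lysate protein (20 μg) run on 10% polyacrylamide gel on ice and transferred to PVDF. Probed with anti-β-tubulin 16 h at 4 °C, then HRP secondary. Chemiluminescence detection.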

HepG2 [13] = assay: Induction of cell cycle arrest in human HepG2 cells assessed as accumulation in G1 phase at 5 nM incubated for 24 hrs by propidium iodide staining based flow cytometry (reference value: 60.76%); format: functional
HepG2 [14] = assay: Induction of apoptosis in human HepG2 cells assessed as early apoptotic cells at 10 nM incubated for 24 hrs by Annexin V-PE and 7-AAD staining based flow cytometry (reference value: 4.16 %); format: functional; in short: as §1
HepG2 [15] = assay: Induction of apoptosis in human HepG2 cells assessed as necrotic cells at 5 nM incubated for 24 hrs by Annexin V-PE and 7-AAD staining based flow cytometry (reference value: 0.34 %); format: functional; in short: as §1
HepG2 [16] = assay: Induction of apoptosis in human HepG2 cells assessed as increase in cleaved caspase-3 expression incubated for 24 hrs by Western blot analysis; format: functional, cell-based; conditions: dose nM 2.5-20, time 24.0 hrs
In short: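 Lysates (20 μg protein) separated by 10% PAGE and blotted to PVDF. Probed for Bax, Bcl-2, cleaved caspase-3 and cleaved PARP, detected by ECL and quantified by densitometry.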

[17] = Toxicity in Balb/c nude mouse xenografted with human HepG2 cells assessed as adverse signs at 25 mg/kg, po qd administered for 21 days; format: organism-based; conditions: in vivo, 504 h, time 21 day
In short: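 Nude mice received 200 μL PBS with HepG2 cells (1 × 10⁷ cells/mL) subcutaneously in the right armpit. At 90 mm³ tumour volume, randomized to 5 per group. Dosed 25 mg/kg as a 2.5 mg/mL distilled-water solution, intragastric once daily for 21 days; distilled water as vehicle. Body weight recorded every 3 days; change given as initial vs end weight.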

HepG2 [18] = assay: Induction of cell cycle arrest in human HepG2 cells assessed as accumulation in S phase at 20 nM incubated for 24 hrs by propidium iodide staining based flow cytometry (reference value: 26.65%); format: functional

GI50 (HepG2 [6]): 2.4 nM
Activity (Tubulin (Homo sapiens)): Active
IC50 [9]: 3700 nM
inhibition [12]: Dose-dependent effect
SMILES: CCOc1cccc(Nc2nn(C)c3c2Cc2cc(OCC)c(OCCCN)cc2-3)c1
Activity (HepG2 [1]): 0.43%
Activity (HepG2 [2]): 90.4%
Activity (HepG2 [3]): 26.85%
Activity (HepG2 [4]): 19.78%
Activity (HepG2 [5]): 3.53%
GI50 at 72 h [7]: 284 nM
Activity (HepG2 [8]): 4.39%
inhibition at 0.01 µM (HepG2 [10]): 58%
Activity (HepG2 [11]): 14.5%
Activity (HepG2 [13]): 49.56%
Activity (HepG2 [14]): 16.7%
Activity (HepG2 [15]): 0.32%
Activity (HepG2 [16]): Dose-dependent effect
Activity [17]: Non-Toxic
Activity (HepG2 [18]): 8.43%
